We go through 7 molecules from PubChem BioAssay.

Usually inhibition stands for the change of the read-out against control, counted positive when it falls.

The source made the active and inactive calls.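 The calls were made as follows, unless noted: active = inhibition above 20% together with a positive visual image hit; inconclusive = visual image hit but inhibition not above 20%; inactive = no visual image hit.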

A short description of assay [1]: inhibitors of TNFa-induced NFkB p65 translocation, primary screen, imaging, HUVEC, MLSMR starter and 10KST1 sets (AID 438).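 Also: compound added about 3h40 before a 20 min TNFalpha stimulation.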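 As to inhibition: signal is the nuclear over cytoplasmic p65 intensity ratio per well.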 The conditions noted are these: HUVEC TNFa-induced p65 nuclear translocation; cell count: measured here: nuclei count (cytotoxicity indicator), at 2.08 µM; inhibition: at 2 µM, stronger effect = higher value, 0% TNFa-plus-vehicle, 100% no-TNFa wells.
Assay [2] can be described thus: inhibitors of E-selectin induction by TNFa, primary screen, imaging, HUVEC, immunofluorescence, MLSMR starter and 10KST1 sets (AID 487;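 active = visually confirmed hit in the image check and inhibition above 20%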;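 as to inhibition: signal is fraction of cell area covered by stained E-selectin grains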;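 as to nuclei count: 100% = median nuclei count of all wells on the same plate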). To be noted: HUVEC TNFalpha-induced E-selectin immunofluorescence imaging, at 2 µM; inhibition: stronger effect = higher value; nuclei count: measured here: cell number, toxicity.
Assay [3] is described as follows: DUSP6 inhibitors restoring Erk phosphorylation by chemical complementation, primary imaging in DUSP6-transfected HeLa (AID 609;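 active = compounds giving at least 50% inhibition in the cell-based MKP-3 phosphatase rescue imaging test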;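 as to inhibition: phospho-Erk level distribution per well compared with pooled transfected vehicle control wells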). The conditions noted are these: HeLa MKP-3 transfected, phospho-Erk imaging KS statistic, at 10 µM, cells stimulated with TPA for 15 min.
The target of assay [4] is Dual specificity protein phosphatase 6 (Homo sapiens) (UniProt Q16828). Described as above. To be noted: HeLa MKP-3 transfected, phospho-Erk imaging KS statistic; at 10 µM; stronger effect = higher value; cells stimulated with TPA for 15 min.
Assay [5] deals with Voltage-gated potassium channel subunit beta-2 (Rattus norvegicus) (UniProt P62483). The experiment in a line: KvBeta enzyme negative modulators, primary screen, biochemical, NADPH fluorescence (AID 622;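 active = fluorescence slope higher than the sample average by over 3 SD, cut at about -0.22 in these data, passing the limit was not always enough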;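 also: slope of raw intensity against log time taken from 70 to 1610 s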). The conditions noted are these: recombinant KvBeta, 4-cyanobenzaldehyde reduction, at 10 µM, stronger effect = higher value.
Assay [6] shares this target. The experiment in a line: KvBeta positive modulators, primary screen, biochemical, NADPH fluorescence (AID 623;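 active = NADPH fluorescence slope more negative than the mean of all samples by about 3 SD, 99.7% confidence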;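 also: fluorescence intensity change per second fitted from 20 to 320 s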). The conditions noted are these: Recombinant KvBeta, NADPH fluorescence decrease slope, 10 min; at 10 µM; stronger effect = lower value.
Assay [7] addresses Alpha-2C adrenergic receptor (Homo sapiens) (UniProt P18825). The experiment in a line: modulators of alpha2C/GIRK thallium flux, primary screen, cell-based, HEK293 alpha2C/GIRK1/2 (AID 624;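 active = fluorescence slope after compound addition differing from the mean of all screened samples at 99.7% confidence, in either direction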;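 also: slope of fluorescence ratio to pre-addition baseline per second over 15 to 24 s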). To be noted: thallium flux BTC fluorescence, at 10 µM, actives lie on both sides.
A short description of assay [8]: inhibitors of larval lipid processing in zebrafish, primary screen, whole organism, PED6 fluorescence, gall bladder and intestine (AID 686;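 active = a full or partial loss of lipid-probe fluorescence in the fish gall bladder, intestine or both, judged by eye; inactive = no fluorescence loss, or compound toxic to the fish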;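 also: larvae 5 to 7 days old with five fish per well; signal comes from phospholipase A2 cleavage of quenched PED6 carried via bile; overnight exposure to compound and PED6 before scoring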). The conditions noted are these: Zebrafish larvae PED6 lipid processing, fluorescence scoring; screened at 20 µM (by protocol). An outline of the steps:
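Also added: quenched phospholipase substrate PED6, 100 nM final, ingested by larvae; System: zebrafish larvae, 5-7 d; Quantity: 5 larvae per well; Compound: 20 µM single dose; Schedule: overnight compound and PED6 incubation; Read-out: visual per-well fluorescence inhibition score; Measured by: By-eye fluorescence microscopy; Medium: E3.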

The nature of assay [9]: inhibitors of Chlamydomonas gravitaxis, primary screen, whole organism, Chlamydomonas reinhardtii, WT vs cilia-less mutant, absorbance, 96-well (AID 463189;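 active = inhibition at or above 50% relative to wild type and mutant plate controls; inactive = inhibition below 50%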;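 also: 0% = wild type cc124 cells in DMSO and 100% = ciliumless bld1 mutant cells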). To be noted: OD600 absorbance, 2 days, at 10 µM, stronger effect = higher value.
Setting [10] is: measured here: cell density z-score.
Where [11] appears, read: measured here: nuclear c-Myc green intensity z-score.
The mark [12] stands for this setting: measured here: nuclear pErk red intensity z-score, stronger effect = higher value.

Sequence of Dual specificity protein phosphatase 6 (Homo sapiens) (Q16828 whole entry, looked up): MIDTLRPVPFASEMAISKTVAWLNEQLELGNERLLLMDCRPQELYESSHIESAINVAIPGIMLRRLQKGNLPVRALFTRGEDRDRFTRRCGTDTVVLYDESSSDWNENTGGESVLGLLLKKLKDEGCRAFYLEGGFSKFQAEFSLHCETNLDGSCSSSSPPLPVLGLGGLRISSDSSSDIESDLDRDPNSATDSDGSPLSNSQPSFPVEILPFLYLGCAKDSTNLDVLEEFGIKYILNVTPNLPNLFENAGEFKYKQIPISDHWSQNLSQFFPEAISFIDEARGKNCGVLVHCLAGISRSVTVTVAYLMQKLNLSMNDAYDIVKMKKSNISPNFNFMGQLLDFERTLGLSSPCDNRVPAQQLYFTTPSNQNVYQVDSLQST
Sequence of Alpha-2C adrenergic receptor (Homo sapiens) (P18825 whole entry, looked up): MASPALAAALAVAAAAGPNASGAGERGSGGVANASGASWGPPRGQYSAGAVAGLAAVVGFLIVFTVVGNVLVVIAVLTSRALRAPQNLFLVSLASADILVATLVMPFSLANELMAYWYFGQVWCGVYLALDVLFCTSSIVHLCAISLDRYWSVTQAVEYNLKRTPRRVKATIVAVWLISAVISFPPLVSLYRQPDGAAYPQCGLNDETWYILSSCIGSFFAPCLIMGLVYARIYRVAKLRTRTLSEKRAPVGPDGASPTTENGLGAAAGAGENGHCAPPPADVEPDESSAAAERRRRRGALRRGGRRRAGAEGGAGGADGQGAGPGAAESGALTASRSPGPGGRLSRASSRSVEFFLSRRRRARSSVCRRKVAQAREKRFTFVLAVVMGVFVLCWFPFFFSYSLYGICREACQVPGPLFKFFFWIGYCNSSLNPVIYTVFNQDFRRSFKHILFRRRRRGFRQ
Sequence of Voltage-gated potassium channel subunit beta-2 (Rattus norvegicus) (P62483 whole entry, looked up): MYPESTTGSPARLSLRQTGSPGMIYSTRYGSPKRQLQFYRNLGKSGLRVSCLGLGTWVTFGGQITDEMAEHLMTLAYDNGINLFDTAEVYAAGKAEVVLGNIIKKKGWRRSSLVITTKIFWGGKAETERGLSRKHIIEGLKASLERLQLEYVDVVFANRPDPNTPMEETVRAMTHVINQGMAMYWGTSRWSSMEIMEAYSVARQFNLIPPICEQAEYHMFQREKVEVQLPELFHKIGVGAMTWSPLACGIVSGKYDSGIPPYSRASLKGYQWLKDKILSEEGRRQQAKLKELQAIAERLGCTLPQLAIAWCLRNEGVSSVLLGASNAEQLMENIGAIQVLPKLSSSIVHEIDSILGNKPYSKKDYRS

As for `CC1CN(C2CCN(S(=O)(=O)c3ccccc3)CC2)CC(C)O1` (stereo unspecified), the cell count in [1] came out at 451. The inhibition in assay [1] is -10.8% (inactive); in assay [2], -248% (inactive); in assay [4], 4.37% (inactive); in [9], 6.96% (inactive). This molecule returned a nuclei count in assay [2] of 159%. Besides, the z-score in assay [3] (setting [10]) is 1.27; in [3] (setting [11]) it was -1.71; in assay [3] (setting [12]) it was -0.713. For the same molecule, in [5], the fluorescence slope is -0.322 (inactive). Besides, the NADPH fluorescence slope in assay [6] is -2.3e-05 (inactive). Also, the slope in assay [7] is 0.00481 (inactive). Besides, in [8], the result was inactive.

For the molecule `Cc1ccccc1OCc1nc2ccccc2c(=O)n1NC(=O)c1ccco1`, the cell count in assay [1] worked out at 346. Further, the inhibition is -13.7% (inactive) in assay [1], -57% (inactive) in assay [2], 19.3% (inactive) in [4] and 24.1% (inactive) in [9]. The molecule further gave a nuclei count in [2] of 104%. The z-score in [3] (setting [10]) is 0.846; in [3] (setting [11]) it was 0.49; in assay [3] (setting [12]) it was -1.53. In assay [5], the fluorescence slope was -0.498 (inactive). For the same molecule, the NADPH fluorescence slope in assay [6] is -1.5e-05 (inactive). In [7], the slope is 0.00616 (inactive). Further, the outcome in assay [8] was inactive.

For `O=C(NCc1ccco1)c1cnn2c1NC(c1ccccc1)CC2C(F)(F)F` (stereo unspecified), the cell count in assay [1] was found to be 479. Moreover, the inhibition in assay [1] is -5.5% (inactive); in assay [2] it was -25.8% (inactive); in assay [4], -2.07% (inactive); in assay [9], -7.85% (inactive). Besides, in [2], the nuclei count is 107%. The z-score in [3] (setting [10]) is -0.862; in [3] (setting [11]) it was 0.861; in assay [3] (setting [12]), -0.0535. Also, the fluorescence slope in assay [5] is -0.53 (inactive). For the same molecule, in assay [6], the NADPH fluorescence slope is -4e-05 (inactive). The slope in [7] was 0.0056 (inactive). Further, the result in assay [8] was inactive.

Consider `C=CCN(C(=O)CCC(=O)O)C1CC(=O)N(c2ccc(OCCC)cc2)C1=O` (stereo unspecified), for which the cell count in assay [1] is 454. Also, the inhibition in [1] is -10.8% (inactive); in [2], -213% (inactive); in assay [4], -2.29% (inactive); in [9], 6.01% (inactive). In addition, the nuclei count in assay [2] worked out at 223%. Besides, the z-score in assay [3] (setting [10]) is 0.015; in assay [3] (setting [11]), -1.26; in assay [3] (setting [12]), -0.0284. The fluorescence slope in assay [5] is -0.384 (inactive). Besides, the NADPH fluorescence slope in assay [6] was -2.5e-05 (inactive). Also, the slope in assay [7] was 0.00464 (inactive). Also, in assay [8], the molecule was called inactive.

With `CCC1(C)Cc2c(sc3nc4n(c(=O)c23)CCS4)CO1` (stereo unspecified), the cell count in assay [1] was determined as 596. Besides, the inhibition in [1] is -14.8% (inactive); in assay [2], -109% (inactive); in assay [4], -6.86% (inactive); in [9] it was 5.08% (inactive). In addition, in [2], the nuclei count amounted to 182%. Moreover, the z-score in [3] (setting [10]) is -1.93; in assay [3] (setting [11]), -0.473; in assay [3] (setting [12]), 1.15. Further, in assay [5], the fluorescence slope was -0.336 (inactive). Also, the NADPH fluorescence slope in assay [6] is -1e-05 (inactive). In assay [7], the slope was 0.00519 (inactive). For the same molecule, the molecule was classed as inactive in [8].

With `COC(=O)c1ccc(C2C(C(=O)c3cc4ccccc4o3)=C(O)C(=O)N2CCCN(C)C)cc1` (stereo unspecified), in assay [1], the cell count is 423. For the same molecule, the inhibition in assay [1] was -8.1% (inactive); in assay [2] it was -11.6% (inactive); in assay [4], -6.48% (inactive); in assay [9], -1.14% (inactive). The molecule also returned a nuclei count in assay [2] of 167%. Moreover, the z-score in assay [3] (setting [10]) was 0.389; in [3] (setting [11]) it was 1.47; in assay [3] (setting [12]), 0.581. Also, in [5], the fluorescence slope is -0.405 (inactive). Besides, the NADPH fluorescence slope in assay [6] is -7.3e-05 (inactive). In assay [7], the slope was 0.00626 (inactive). Moreover, the molecule was classed as inactive in [8].

For `O=C(CN1C(=O)c2ccccc2C1=O)NCc1ccccn1`, the cell count in assay [1] amounted to 400. In addition, the inhibition in assay [1] is -5.8% (inactive); in assay [2], -67.3% (inactive); in [4], 5.42% (inactive); in assay [9] it was 26% (inactive). In [2], this molecule registered a nuclei count of 171%. Further, the z-score in assay [3] (setting [10]) was 0.0865; in assay [3] (setting [11]) it was -1.72; in assay [3] (setting [12]), 1.07. For the same molecule, in assay [5], the fluorescence slope was -0.417 (inactive). Moreover, the NADPH fluorescence slope in assay [6] was -0.000121 (inactive). Moreover, in assay [7], the slope is 0.00507 (inactive). Besides, in [8], the molecule was called inactive.
